Measured values published in ChEMBL document CHEMBL2202989, “New adamantane phenylalkylamines with σ-receptor binding affinity and anticancer activity, associated with putative antagonism of neuropathic pain” (J Med Chem, 2012).

How the values were obtained:
[1] = tested on: BXPC-3; assay: Cell cycle arrest in human BxPC3 cells assessed as accumulation at >G2/M phase at 5 uM after 24 hrs using propidium iodide staining by FACS analysis (reference value: 6 %); assay type: functional
How it was run: (§1)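 Cells were plated 24 h before treatment and exposed for 24 h at final 0.5, 5, 15 and 50 μM in 0.5% DMSO, against vehicle-treated controls. Cells were then trypsinised and fixed in cold ethanol for 3 h at 4 °C. They were stained in a mix of RNase (200 μg/mL) and PI (1 mg/mL) for 45 min at room temperature in the dark. Flow cytometry used 488 nm excitation and 10 000 gated cells. Phase percentages were assigned from DNA content.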

[2] = tested on: IGROV-1; assay: Induction of apoptosis in human IGROV1 cells assessed as healthy cells at 0.5 uM using annexin V/7-AAD by FACS analysis (reference value: 86 %); assay type: functional
[3] = target: Sigma non-opioid intracellular receptor 1 (Homo sapiens, UniProt Q99720); assay: Displacement of [3H]-(+)-pentazocine from sigma 1 receptor in human Jurkat cell membrane; assay type: cell membranes
How it was run: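 Jurkat cell membranes incubated with 8 nM [3H](+)-pentazocine and a range of test concentrations for 2 h at 22 °C in Tris-HCl buffer, pH 7.4. Nonspecific binding defined with 10 μM haloperidol. Run in triplicate.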

[4] = tested on: PC-3; assay: Cell cycle arrest in human PC3 cells assessed as accumulation at >G2/M phase at 15 uM after 24 hrs using propidium iodide staining by FACS analysis (reference value: 6 %); assay type: functional
[5] = tested on: BXPC-3; assay: Antitumor activity against human BxPC3 cells xenografted in SCID mouse assessed as tumor growth inhibition at 40 mg/kg, ip administered 3 consecutives days per week for three cycles measured after 3 cycles relative to control; assay type: functional; conditions: BXPC-3, ip, route intraperitoneal, read-out: TGI
How it was run: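 BxPC3 xenografts were grown in SCID mice from inocula of 10^6 exponentially growing cells, with 10 mice (20 tumors) per group. Treatment started ip once tumors averaged about 100 mm3. The test agent was given in 5% Tween 80 and gemcitabine in water for injection. Tumor volume was measured by caliper twice weekly and %ΔT/ΔC was computed; two-tailed Student's t test.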

[6] = tested on: BXPC-3; assay: Cell cycle arrest in human BxPC3 cells assessed as accumulation at S phase at 50 uM after 24 hrs using propidium iodide staining by FACS analysis (reference value: 33 %); assay type: functional; how it was run: as §1
[7] = tested on: BXPC-3; assay: Induction of apoptosis in human BxPC3 cells assessed as total apoptotic death at 0.5 uM using annexin V/7-AAD by FACS analysis (reference value: 18 %); assay type: functional
How it was run: (§2)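 Cells plated 24 h before treatment, then exposed 24 h to 0.5, 5, 15 or 50 μM compound (final DMSO 0.5%); vehicle controls included. Cells scraped and stained with annexin V-FITC and 7-AAD for 15 min on ice in the dark. Flow cytometry with 488 nm excitation, 10,000 gated cells. Early apoptosis was annexin V+/7-AAD−, late was annexin V+/7-AAD+.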

[8] = tested on: HCT-15; assay: Growth inhibition of human HCT15 cells after 48 hrs by SRB assay; assay type: functional; conditions: HCT-15, 48 h
How it was run: (§3)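 Cells grown in RPMI 1640 with 5% heat-inactivated FCS, 2 mM L-glutamine and antibiotics, 37 °C, 5% CO2. Seeded at 3500–30000 cells/well and left 24 h before dosing. DMSO solutions added at 10-fold dilutions from 100 to 0.01 μM for 48 h. Cells TCA-fixed and SRB-stained, absorbance read at 540 nm; GI50 derived against the time-zero plate.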

[9] = tested on: PC-3; assay: Cell cycle arrest in human PC3 cells assessed as accumulation at >G2/M phase at 0.5 uM after 24 hrs using propidium iodide staining by FACS analysis (reference value: 6 %); assay type: functional
[10] = tested on: IGROV-1; assay: Cell cycle arrest in human IGROV1 cells assessed as accumulation at sub G1 phase at 15 uM after 24 hrs using propidium iodide staining by FACS analysis (reference value: 4 %); assay type: functional
[11] = tested on: IGROV-1; assay: Induction of apoptosis in human IGROV1 cells assessed as early apoptosis at 15 uM using annexin V/7-AAD by FACS analysis (reference value: 9 %); assay type: functional
[12] = tested on: IGROV-1; assay: Cell cycle arrest in human IGROV1 cells assessed as accumulation at S phase at 0.5 uM after 24 hrs using propidium iodide staining by FACS analysis (reference value: 29 %); assay type: functional
[13] = tested on: PC-3; assay: Induction of apoptosis in human PC3 cells assessed as late apoptosis at 0.5 uM using annexin V/7-AAD by FACS analysis (reference value: 3 %); assay type: functional
[14] = Displacement of [3H]batrachotoxin benzoate from Na+ channel after 60 mins by liquid scintillation counting
How it was run: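 Na+ channel site 2 binding: vesicle preparation (150−500 μg protein) incubated 60 min with 20−25 nM [3H]BTX-B and 50 μg Leiurius quinquestriatus venom. Buffer was 130 mM choline chloride, 50 mM HEPES/Tris pH 7.4, glucose, MgSO4, KCl, BSA. Filtered on GF/C with cold washes; scintillation counting. Nonspecific binding defined with 250 μM veratridine.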

[15] = tested on: BXPC-3; assay: Induction of apoptosis in human BxPC3 cells assessed as total apoptotic death at 50 uM using annexin V/7-AAD by FACS analysis (reference value: 18 %); assay type: functional; how it was run: as §2
[16] = tested on: IGROV-1; assay: Cell cycle arrest in human IGROV1 cells assessed as accumulation at G2 phase at 50 uM after 24 hrs using propidium iodide staining by FACS analysis (reference value: 19 %); assay type: functional
[17] = tested on: HCT-116; assay: Growth inhibition of human HCT116 cells after 48 hrs by SRB assay; assay type: functional; conditions: HCT-116, 48 h; how it was run: as §3
[18] = tested on: PC-3; assay: Induction of apoptosis in human PC3 cells assessed as total apoptotic death at 15 uM using annexin V/7-AAD by FACS analysis (reference value: 8 %); assay type: functional; how it was run: as §2
[19] = tested on: IGROV-1; assay: Induction of apoptosis in human IGROV1 cells assessed as late apoptosis at 50 uM using annexin V/7-AAD by FACS analysis (reference value: 5 %); assay type: functional
[20] = tested on: PC-3; assay: Induction of apoptosis in human PC3 cells assessed as early apoptosis at 50 uM using annexin V/7-AAD by FACS analysis (reference value: 5 %); assay type: functional; how it was run: as §2
[21] = tested on: IGROV-1; assay: Induction of apoptosis in human IGROV1 cells assessed as healthy cells at 15 uM using annexin V/7-AAD by FACS analysis (reference value: 86 %); assay type: functional
[22] = tested on: BXPC-3; assay: Cell cycle arrest in human BxPC3 cells assessed as accumulation at G1 phase at 15 uM after 24 hrs using propidium iodide staining by FACS analysis (reference value: 41 %); assay type: functional; how it was run: as §1
[23] = read-out: LC50 (the source's name)

Chain of Sigma non-opioid intracellular receptor 1 (Q99720 whole entry): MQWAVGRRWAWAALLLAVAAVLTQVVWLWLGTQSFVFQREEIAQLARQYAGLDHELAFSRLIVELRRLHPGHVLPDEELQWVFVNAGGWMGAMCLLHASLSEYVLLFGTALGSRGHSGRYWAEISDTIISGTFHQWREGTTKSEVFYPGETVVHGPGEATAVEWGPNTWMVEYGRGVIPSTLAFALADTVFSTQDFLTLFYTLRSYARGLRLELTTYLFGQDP

CN1CCN(CCCc2ccc(C(c3ccccc3)C34CC5CC(CC(C5)C3)C4)cc2)CC1 (stereo unspecified)
Activity [1]: 5%
Activity [2]: 89%
IC50 [3]: 0.0481 µM
Activity [4]: 7%
inhibition in vivo at 40 mg/kg [5]: 21.8%
Activity [6]: 33%
Activity [7]: 17%
GI50 [8]: 3.5 µM
TGI [8]: 6.35 µM
CC50 [8, 23]: 0.0092 µM
Activity [9]: 7%
Activity [10]: 12%
Activity [11]: 37%
Activity [12]: 26%
Activity [13]: 1%
IC50 [14]: > 1 µM
Activity [15]: 46%
Activity [16]: 10%
GI50 [17]: 3.38 µM
TGI [17]: 6.05 µM
CC50 [17, 23]: 0.00873 µM
Activity [18]: 16%
Activity [19]: 25%
Activity [20]: 15%
Activity [21]: 35%
Activity [22]: 32%
